From ChEMBL document CHEMBL1671848, “In Vitro and In Vivo Osteogenic Activity of Largazole” (ACS Med Chem Lett, 2011)
The source made the active and inactive calls. No cut-off for these calls is given here.

What was measured:
C2C12 [1] = assay: Induction of osteoblast differentiation in mouse C2C12 cells assessed as increase of osteopontin expression up to 100 nM after 6 days; format: functional, cell-based
C2C12 [2] = assay: Osteogenic activity in mouse C2C12 cells assessed as increase of BMP6 mRNA expression at up to 50 nM after 6 days by RT-PCR analysis; format: functional, cell-based
In short: (§1)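 Quantitative real-time PCR of mRNA from C2C12 cells, 1 × 10^6 cells per 60-mm plate, treated 6 days; rhBMP-2 at 300 ng/mL served as reference osteoblastogenesis inducer.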

Mus musculus [3] = assay: Osteogenic activity in mouse assessed as induction of woven bone formation at 10 uM administered with collagen sponges in calvarial bone after 3 weeks; format: functional, organism-based
In short: (§2)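 Collagen sponges holding 5 μL of compound solution or PBS vehicle placed onto mouse calvarial bones; after 3-week implantation calvariae removed, fixed, decalcified, paraffin-embedded and sectioned for histology of woven bone formation.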

Oryctolagus cuniculus = species: Oryctolagus cuniculus; assay: Osteogenic activity in rabbit calvarial bone fracture healing model assessed as bone formation at 100 to 200 nM after 4 weeks; format: functional
C2C12 [4] = assay: Cytotoxicity against mouse C2C12 cells up to 100 uM after 3 days; format: cell-based; settings: c2c12, 72 h
C2C12 [5] = assay: Induction of osteoblast differentiation in mouse C2C12 cells assessed as increase of alkaline phosphatase expression after 6 days; format: functional, cell-based
In short: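 C2C12 cells, 4 × 10^3 cells/well, cultured 24 h, then treated for 6 days with medium changed every 3 days; osteoblast differentiation assessed by alkaline phosphatase staining.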

Mus musculus [6] = assay: Osteogenic activity in mouse assessed as induction of woven bone formation at 50 uM administered with collagen sponges in calvarial bone after 3 weeks; format: functional, organism-based; in short: as §2
C2C12 [7] = assay: Inhibition of HDAC in mouse C2C12 cells at 5 to 100 nM after 24 hrs by fluorescence assay; format: cell-based
In short: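 Total HDAC activity in intact C2C12 cells, 4 × 10^3 cells/well, cultured 24 h, pretreated with compound 1 h, then incubated with fluorogenic deacetylase Lysyl substrate; HDAC activity read by fluorescence per kit protocol.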

C2C12 [8] = assay: Osteogenic activity in mouse C2C12 cells assessed as increase of BMP9 mRNA expression at up to 50 nM after 6 days by RT-PCR analysis; format: functional, cell-based; in short: as §1
C2C12 [9] = assay: Osteogenic activity in mouse C2C12 cells assessed as increase of BMP2 mRNA expression at up to 50 nM after 6 days by RT-PCR analysis; format: functional, cell-based; in short: as §1
[10] = biological target: Runt-related transcription factor 2 (Mus musculus) (UniProt Q08775); assay: Activation of Runx2 activity in mouse C2C12 cells at 50 nM after 24 hrs by luciferase reporter gene assay relative to control; format: cell-based
In short: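 6×OSE2-luc plasmid-transfected C2C12 cells, 4 × 10^3 cells/well, cultured 1 day, then 1 day in DMEM with 5% FBS with or without compound; Runx2 activation read as luciferase activity.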

C2C12 [11] = assay: Osteogenic activity in mouse C2C12 cells assessed as increase of Runx2 mRNA expression at 50 nM after 6 days by RT-PCR analysis relative to control; format: functional; in short: as §1
C2C12 [12] = assay: Osteogenic activity in mouse C2C12 cells assessed as inhibition of multinucleated osteoclasts formation after 6 days; format: functional, cell-based
C2C12 [13] = assay: Osteogenic activity in mouse C2C12 cells assessed as increase of BMP7 mRNA expression at up to 50 nM after 6 days by RT-PCR analysis; format: functional, cell-based; in short: as §1
C2C12 [14] = assay: Osteogenic activity in mouse C2C12 cells assessed as increase of BMP4 mRNA expression at up to 50 nM after 6 days by RT-PCR analysis; format: functional, cell-based; in short: as §1
C2C12 [15] = assay: Inhibition of HDAC in mouse C2C12 cells assessed as increase of acetylated histone level after 24 hrs by Western blotting; format: cell-based
In short: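 C2C12 cells, 2 × 10^6 cells per 100-mm plate, cultured 24 h, then treated 24 h; protein extracts analysed for hyperacetylated histones by Western blot with actin as loading control.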

Runt-related transcription factor 2 (Mus musculus), sequence (Q08775 whole entry): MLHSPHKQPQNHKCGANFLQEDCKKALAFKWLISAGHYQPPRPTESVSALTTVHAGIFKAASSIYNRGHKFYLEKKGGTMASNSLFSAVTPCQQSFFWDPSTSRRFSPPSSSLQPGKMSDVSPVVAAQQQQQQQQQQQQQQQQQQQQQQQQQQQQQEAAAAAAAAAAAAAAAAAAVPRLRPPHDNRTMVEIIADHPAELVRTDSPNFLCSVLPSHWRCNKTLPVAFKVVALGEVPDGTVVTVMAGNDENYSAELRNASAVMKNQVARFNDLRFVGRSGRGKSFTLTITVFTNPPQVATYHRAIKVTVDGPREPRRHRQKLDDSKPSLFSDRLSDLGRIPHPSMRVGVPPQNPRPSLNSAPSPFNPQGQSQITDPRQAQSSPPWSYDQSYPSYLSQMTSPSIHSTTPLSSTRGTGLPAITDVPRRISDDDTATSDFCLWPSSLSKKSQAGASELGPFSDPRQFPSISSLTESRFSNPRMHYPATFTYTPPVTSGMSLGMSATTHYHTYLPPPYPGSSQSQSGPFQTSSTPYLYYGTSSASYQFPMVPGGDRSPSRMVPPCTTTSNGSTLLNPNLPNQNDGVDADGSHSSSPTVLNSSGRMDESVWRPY

`CCCCCCCC(=O)SCC/C=C/[C@@H]1CC(=O)NCc2nc(cs2)C2=N[C@@](C)(CS2)C(=O)N[C@@H](C(C)C)C(=O)O1` [LARGAZOLE] was tested, and the Activity (C2C12 [1]) was “Active”, the Activity (C2C12 [2]) was “Active” and the Activity (Mus musculus [3]) was “Active”. For the same compound, the Activity (Oryctolagus cuniculus) was “Active”, the Activity (C2C12 [4]) was “Non-toxic” and the Activity (C2C12 [5]) was “Active”. For the same compound, the Activity (Mus musculus [6]) was “Active”, the inhibition (C2C12 [7]) was “Active” and the Activity (C2C12 [8]) was “Active”. For the same compound, the Activity (C2C12 [9]) was “Active”, the fold change (FC) [10] was 29 and the “fold change (FC)” value (C2C12 [11]) was 3. The Activity (C2C12 [12]) was “Active”, the Activity (C2C12 [13]) was “Active” and the Activity (C2C12 [14]) was “Active”. The inhibition (C2C12 [15]) was “Dose-dependent effect”.
